Measured values: ChEMBL document CHEMBL4017500 (J Med Chem, 2017)
Active and inactive are the calls of the source. No cut-off for these calls is given here.

Legend:
[1] = target: 72 kDa type IV collagenase (Homo sapiens) (UniProt P08253); assay: Inhibition of human MMP2 (Tyr110 to Asp452 residues) expressed in yeast at 50 to 100 uM using Mca-Pro-LeuGly-Leu-Dpa-Ala-Arg-NH2.AcOH as substrate preincubated for 30 mins followed by substrate addition measured after 20 mins by fluorescence assay relative to control
Method in brief: (§1)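 Human recombinant MMP-2 (1.16 U/well) or MMP-12 (0.007 U/well) in 50 mM HEPES, 10 mM CaCl2, 0.05% Brij-35, pH 7.5. Enzyme and inhibitor pre-incubated 30 min at 37 °C, then OmniMMP fluorogenic substrate (4 μM) added. Fluorescence rise followed 20 min at ex/em 320/400 nm. Activity relative to no-inhibitor wells, with 200 μM NSA as 0%. Run in triplicate.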

[2] = target: T1, Protein deacetylase HDAC6 (Homo sapiens) (UniProt Q9UBN7); assay: Inhibition of full length human N-terminal GST-tagged HDAC6 expressed in baculovirus infected sf9 cells at 10 uM using HDAC substrate 3 preincubated for 5 mins followed by substrate addition measured after 30 mins by fluorescence assay
T1 sequence (whole entry): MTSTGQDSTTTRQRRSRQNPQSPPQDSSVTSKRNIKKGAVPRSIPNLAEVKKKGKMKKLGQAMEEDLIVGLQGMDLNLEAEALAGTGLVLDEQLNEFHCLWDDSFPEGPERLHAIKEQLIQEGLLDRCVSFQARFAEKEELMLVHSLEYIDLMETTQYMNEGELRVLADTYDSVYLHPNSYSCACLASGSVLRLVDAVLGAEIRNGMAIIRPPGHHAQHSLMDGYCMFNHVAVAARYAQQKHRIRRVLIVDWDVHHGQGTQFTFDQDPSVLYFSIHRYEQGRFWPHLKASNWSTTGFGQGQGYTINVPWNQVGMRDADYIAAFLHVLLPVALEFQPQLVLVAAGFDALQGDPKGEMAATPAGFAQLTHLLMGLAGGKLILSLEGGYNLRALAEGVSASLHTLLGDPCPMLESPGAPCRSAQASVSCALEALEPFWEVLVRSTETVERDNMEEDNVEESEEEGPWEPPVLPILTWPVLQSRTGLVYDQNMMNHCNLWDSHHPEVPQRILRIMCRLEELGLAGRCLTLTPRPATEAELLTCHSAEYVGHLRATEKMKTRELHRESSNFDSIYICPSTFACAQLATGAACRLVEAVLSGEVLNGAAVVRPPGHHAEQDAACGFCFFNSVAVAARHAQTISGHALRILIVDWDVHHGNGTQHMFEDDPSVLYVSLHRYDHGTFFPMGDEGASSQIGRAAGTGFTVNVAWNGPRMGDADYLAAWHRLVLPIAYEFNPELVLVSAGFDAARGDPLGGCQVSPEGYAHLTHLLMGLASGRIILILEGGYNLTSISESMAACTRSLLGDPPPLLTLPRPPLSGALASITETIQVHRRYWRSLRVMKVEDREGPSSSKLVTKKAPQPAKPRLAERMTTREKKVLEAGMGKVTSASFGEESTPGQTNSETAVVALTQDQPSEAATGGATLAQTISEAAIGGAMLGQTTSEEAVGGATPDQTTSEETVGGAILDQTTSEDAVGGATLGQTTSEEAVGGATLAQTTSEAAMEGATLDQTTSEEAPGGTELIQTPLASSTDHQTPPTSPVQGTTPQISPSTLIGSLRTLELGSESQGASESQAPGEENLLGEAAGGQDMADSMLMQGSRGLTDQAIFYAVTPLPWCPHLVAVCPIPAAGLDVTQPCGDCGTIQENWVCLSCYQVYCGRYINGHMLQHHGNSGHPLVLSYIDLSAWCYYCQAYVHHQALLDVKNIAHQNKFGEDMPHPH
Method in brief: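 Inhibitor pre-incubated 5 min, then HDAC substrate 3 (20 μM) added, 30 min at 37 °C. Developer added for 15 min at room temperature; fluorescence read at ex/em 360/460 nm. Activity relative to no-inhibitor wells, with 200 μM SAHA as 0%. Run in triplicate.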

[3] = target: Macrophage metalloelastase (Homo sapiens) (UniProt P39900); assay: Inhibition of human MMP12 (Phe99 to Leu271 residues) expressed in Escherichia coli at 50 to 100 uM using Mca-Pro-LeuGly-Leu-Dpa-Ala-Arg-NH2.AcOH as substrate preincubated for 30 mins followed by substrate addition measured after 20 mins by fluorescence assay relative to control; method in brief: as §1
[4] = Selectivity ratio of compound effect for inhibition of bacterial MBP-fused NDM1 expressed in Escherichia coli BL21(DE3) to compound effect for inhibition of human MMP12 (Phe99 to Leu271 residues) expressed in Escherichia coli
Bacteria = assay: Binding affinity to bacterial NDM-1 expressed in Escherichia coli BL21(DE3) assessed as intrinsic tryptophan fluorescence quenching up to 32 uM after 30 mins by luminescence spectrometric method relative to control
Method in brief: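 NDM-1 at 2 μM final in 50 mM HEPES pH 7.5 mixed with compound at 4–32 μM, incubated 30 min. Emission scanned 300–400 nm with excitation at 280 nm. Relative tryptophan fluorescence read at 348 nm, with buffer set to 0% and inhibitor-free NDM-1 to 100%. Control run with 2 μM L-tryptophan in place of enzyme.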

Escherichia coli = assay: Inhibition of NDM1 in Escherichia coli isolate Ah8.73 assessed as potentiation of imipenem-induced antibacterial activity by measuring imipenem MIC at 100 mg/L after 18 to 20 hrs by broth microdilution assay (reference value: 16 mg/L)
Klebsiella pneumoniae [5] = assay: Effect on growth of Klebsiella pneumoniae isolate Pd1.49 at 100 mg/L after 18 to 20 hrs by broth microdilution assay
Method in brief: (§2)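 Mueller-Hinton broth microdilution per CLSI, triplicate. blaNDM-1 clinical isolates grown from OD600 0.1 to 0.224 (~1–2 × 10^8 CFU/mL), diluted 3 μL into 4997 μL MH, and 100 μL added to 100 μL of compound (100 mg/L) alone. Incubated 37 °C for 18–20 h, then scored for growth.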

Klebsiella pneumoniae [6] = assay: Effect on growth of Klebsiella pneumoniae isolate Pd1.55 at 100 mg/L after 18 to 20 hrs by broth microdilution assay; method in brief: as §2
Klebsiella pneumoniae [7] = assay: Effect on growth of Klebsiella pneumoniae isolate Cm1.63 at 100 mg/L after 18 to 20 hrs by broth microdilution assay; method in brief: as §2
HEK293 = assay: Cytotoxicity against HEK293 cells assessed as change in morphology up to 400 uM after 4 to 24 hrs by microscopic assay; format: cell-based; settings: human
Method in brief: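 HEK293 cells treated as in the viability assay (4 or 24 h, DMSO vehicle control). Imaged by epifluorescence microscopy at 20X magnification to assess growth and morphology.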

[8] = system: histone deacetylase 1/6 (Homo sapiens); assay: Selectivity ratio of compound effect for inhibition of bacterial MBP-fused NDM1 expressed in Escherichia coli BL21(DE3) to compound effect for inhibition of human histone deacetylases HDAC-1/HDAC-6

Sequence of 72 kDa type IV collagenase (Homo sapiens) (P08253 110-660 limits assumed): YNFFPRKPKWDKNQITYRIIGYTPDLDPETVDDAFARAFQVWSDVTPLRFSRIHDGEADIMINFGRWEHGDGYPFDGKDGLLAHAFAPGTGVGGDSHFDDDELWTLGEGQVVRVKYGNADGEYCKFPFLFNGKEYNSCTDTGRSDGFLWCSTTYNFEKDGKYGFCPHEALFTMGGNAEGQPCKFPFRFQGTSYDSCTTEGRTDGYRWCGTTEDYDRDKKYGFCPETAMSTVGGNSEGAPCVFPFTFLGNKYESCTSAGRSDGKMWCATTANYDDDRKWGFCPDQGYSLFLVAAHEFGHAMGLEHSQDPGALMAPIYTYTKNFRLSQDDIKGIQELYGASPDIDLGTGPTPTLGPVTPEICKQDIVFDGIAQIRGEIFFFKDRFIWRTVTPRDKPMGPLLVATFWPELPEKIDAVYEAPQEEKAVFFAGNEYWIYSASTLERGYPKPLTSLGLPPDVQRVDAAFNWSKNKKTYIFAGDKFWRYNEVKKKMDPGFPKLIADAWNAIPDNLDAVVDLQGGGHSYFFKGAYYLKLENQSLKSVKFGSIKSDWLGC
Sequence of Macrophage metalloelastase (Homo sapiens) (P39900 106-470 limits assumed): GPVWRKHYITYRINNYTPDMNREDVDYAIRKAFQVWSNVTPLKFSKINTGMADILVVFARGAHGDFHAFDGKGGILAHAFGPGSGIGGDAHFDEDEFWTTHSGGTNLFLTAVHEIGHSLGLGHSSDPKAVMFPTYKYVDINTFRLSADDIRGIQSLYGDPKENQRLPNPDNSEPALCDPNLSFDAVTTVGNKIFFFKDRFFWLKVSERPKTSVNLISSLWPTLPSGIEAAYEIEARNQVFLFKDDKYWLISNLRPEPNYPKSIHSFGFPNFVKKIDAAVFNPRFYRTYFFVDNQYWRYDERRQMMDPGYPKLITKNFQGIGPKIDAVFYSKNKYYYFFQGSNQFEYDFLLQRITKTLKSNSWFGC

**Q.** With Nc1cccc(-c2cc(C(=O)O)nc(C(=O)O)c2)c1 as the compound, how does the inhibition [1] read?
**A.** < 50%

**Q.** And the inhibition [2]?
**A.** inactive

**Q.** And the inhibition [3]?
**A.** < 50%

**Q.** And the Selectivity ratio [4]?
**A.** 100 to 1000

**Q.** And the Activity (Bacteria)?
**A.** 50 to 60%

**Q.** And the MIC (Escherichia coli)?
**A.** 0.5 µg/mL

**Q.** And the Activity (Klebsiella pneumoniae [5])?
**A.** Non-Toxic

**Q.** And the Activity (Klebsiella pneumoniae [6])?
**A.** Non-Toxic

**Q.** What about the Activity (Klebsiella pneumoniae [7]) of the same compound?
**A.** Non-Toxic

**Q.** What about the Activity (HEK293) of the same compound?
**A.** Non-Toxic

**Q.** What about the Selectivity ratio [8] of the same compound?
**A.** 500 to 1000
